Assays:
Type in all cases: functional, cell-based
HepG2 = test: Cytotoxicity against human HepG2 cells assessed as cell viability after 48 hrs by MTT assay; details: HepG2, 48 h
Outline: (§1)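 Cells were trypsinized, seeded in 96-well plates at 2 × 10³ cells/well and grown for 24 h. Medium was then replaced with compound solutions (in DMSO, range from 0.1) for 48 h, and viability was read by MTT. Cancer lines were grown in RPMI 1640 + 10% FCS. IC50 from 3 independent experiments, each in triplicate.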

NCI-H460 = test: Cytotoxicity against human NCI-H460 cells assessed as cell viability after 48 hrs by MTT assay; details: NCI-H460, 48 h; outline: as §1
MGC-803 = test: Cytotoxicity against human MGC803 cells assessed as cell viability after 48 hrs by MTT assay; details: MGC-803, 48 h; outline: as §1
A-375 = test: Cytotoxicity against human A375 cells assessed as cell viability after 48 hrs by MTT assay; details: A-375, 48 h; outline: as §1

Q: `CCCCn1c(/C=C/c2ccc([N+](=O)[O-])cc2)nc2ccccc2c1=O` was tested. Which IC50 (HepG2) did it give?
A: > 20 µM

Q: What about the IC50 (NCI-H460) of the same compound?
A: > 20 µM

Q: And the IC50 (MGC-803)?
A: > 20 µM

Q: What about the IC50 (A-375) of the same compound?
A: > 20 µM

Q: Which IC50 (HepG2) does the source give for `CN(C)CCn1c(/C=C/c2ccc3c(c2)OCO3)nc2ccccc2c1=O` here?
A: > 20 µM

Q: And the IC50 (NCI-H460)?
A: > 20 µM

Q: And the IC50 (MGC-803)?
A: > 20 µM

Q: What about the IC50 (A-375) of the same compound?
A: > 20 µM

Q: For `CN(C)CCCn1c(/C=C/c2ccc(F)cc2)nc2ccccc2c1=O`, which IC50 (HepG2) is on record?
A: > 20 µM

Q: What about the IC50 (NCI-H460) of the same compound?
A: > 20 µM

Q: And the IC50 (MGC-803)?
A: > 20 µM

Q: What about the IC50 (A-375) of the same compound?
A: > 20 µM

Q: For `COc1cc2nc(/C=C/c3ccc4c(c3)OCO4)n(CCCN(C)C)c(=O)c2cc1OC`, which IC50 (A-375) is on record?
A: > 20 µM

Q: For `CCCCn1c(/C=C/c2ccc(F)cc2)nc2ccccc2c1=O`, which IC50 (HepG2) is on record?
A: > 20 µM

Q: What about the IC50 (NCI-H460) of the same compound?
A: > 20 µM

Q: What about the IC50 (MGC-803) of the same compound?
A: > 20 µM

Q: And the IC50 (A-375)?
A: > 20 µM

Q: What does the source list for `CN(C)CCCn1c(/C=C/c2cccc(O)c2)nc2cc(Cl)ccc2c1=O`?
A: IC50 (HepG2): > 20 µM; IC50 (NCI-H460): 10.5 µM; IC50 (MGC-803): > 20 µM; IC50 (A-375): > 20 µM

Q: Which IC50 (HepG2) does the source give for `CN(C)CCCn1c(/C=C/c2ccccc2Br)nc2cc(Cl)ccc2c1=O` here?
A: 8.1 µM

Q: What about the IC50 (NCI-H460) of the same compound?
A: 7.49 µM

Q: What about the IC50 (MGC-803) of the same compound?
A: 12.6 µM

Q: And the IC50 (A-375)?
A: 13.1 µM

Q: `CN(C)CCn1c(/C=C/c2ccccc2Br)nc2ccccc2c1=O` was tested. Which IC50 (HepG2) did it give?
A: > 20 µM

Q: And the IC50 (NCI-H460)?
A: > 20 µM

Q: And the IC50 (MGC-803)?
A: > 20 µM

Q: And the IC50 (A-375)?
A: > 20 µM

Q: With `COc1ccc(/C=C/c2nc3ccccc3c(=O)n2CCN(C)C)cc1OC` as the compound, how does the IC50 (HepG2) read?
A: > 20 µM

Q: And the IC50 (NCI-H460)?
A: > 20 µM

Q: What about the IC50 (MGC-803) of the same compound?
A: > 20 µM

Q: And the IC50 (A-375)?
A: > 20 µM

Q: `COc1ccc(/C=C/c2nc3cc(Cl)ccc3c(=O)n2CCCN(C)C)cc1OC` was tested. Which IC50 (HepG2) did it give?
A: > 20 µM

Q: And the IC50 (NCI-H460)?
A: > 20 µM

Q: What about the IC50 (MGC-803) of the same compound?
A: > 20 µM

Q: And the IC50 (A-375)?
A: > 20 µM

Q: `CN(C)CCn1c(/C=C/c2ccc(Cl)cc2Cl)nc2ccccc2c1=O` was tested. Which IC50 (HepG2) did it give?
A: > 20 µM

Q: And the IC50 (NCI-H460)?
A: > 20 µM

Q: What about the IC50 (MGC-803) of the same compound?
A: > 20 µM

Q: And the IC50 (A-375)?
A: > 20 µM

Q: With `COc1cc2nc(/C=C/c3ccc([N+](=O)[O-])cc3)n(CCCN(C)C)c(=O)c2cc1OC` as the compound, how does the IC50 (A-375) read?
A: > 20 µM

Q: For `CN(C)CCCn1c(/C=C/c2ccc(Cl)cc2)nc2cc(Cl)ccc2c1=O`, which IC50 (HepG2) is on record?
A: 6.43 µM

Q: What about the IC50 (NCI-H460) of the same compound?
A: 7.72 µM

Q: And the IC50 (MGC-803)?
A: 6.88 µM

Q: What about the IC50 (A-375) of the same compound?
A: 14.1 µM

Q: `COc1ccc(/C=C/c2nc3cc(OC)c(OC)cc3c(=O)n2CCCN(C)C)cc1OC` was tested. Which IC50 (A-375) did it give?
A: > 20 µM

Q: Which results are given for `CN(C)CCn1c(/C=C/c2cccc(O)c2)nc2ccccc2c1=O`?
A: IC50 (HepG2): > 20 µM; IC50 (NCI-H460): > 20 µM; IC50 (MGC-803): > 20 µM; IC50 (A-375): > 20 µM

Q: Which results are given for `CCCCn1c(/C=C/c2ccc(Cl)cc2)nc2ccccc2c1=O`?
A: IC50 (HepG2): > 20 µM; IC50 (NCI-H460): > 20 µM; IC50 (MGC-803): > 20 µM; IC50 (A-375): > 20 µM

Q: What does the source list for `CCCCn1c(/C=C/c2ccc3c(c2)OCO3)nc2ccccc2c1=O`?
A: IC50 (HepG2): > 20 µM; IC50 (NCI-H460): > 20 µM; IC50 (MGC-803): > 20 µM; IC50 (A-375): > 20 µM

Q: What does the source list for `CN(C)CCn1c(/C=C/c2ccc([N+](=O)[O-])cc2)nc2ccccc2c1=O`?
A: IC50 (HepG2): > 20 µM; IC50 (NCI-H460): > 20 µM; IC50 (MGC-803): > 20 µM; IC50 (A-375): > 20 µM

Q: `COc1cc2nc(/C=C/c3cccc(O)c3)n(CCCN(C)C)c(=O)c2cc1OC` was tested. Which IC50 (A-375) did it give?
A: > 20 µM

Q: With `CCCCn1c(/C=C/c2cccc([N+](=O)[O-])c2)nc2ccccc2c1=O` as the compound, how does the IC50 (HepG2) read?
A: > 20 µM

Q: And the IC50 (NCI-H460)?
A: > 20 µM

Q: What about the IC50 (MGC-803) of the same compound?
A: > 20 µM

Q: What about the IC50 (A-375) of the same compound?
A: > 20 µM
